Reference: ChEMBL document CHEMBL4251758, “Small Molecule Inhibition of MicroRNA miR-21 Rescues Chemosensitivity of Renal-Cell Carcinoma to Topotecan” (J Med Chem, 2018)
Active and inactive are the calls of the source. The rule behind the calls is not given here.

What was measured:
microRNA 21 [1] = assay: Inhibition of miR-21 RNA in human HeLa cells harboring miR-21 binding sequence in 3'-UTR of firefly luciferase gene assessed as increase in luciferase expression incubated for 48 hrs by Bright-Glo luciferase reporter gene assay relative to control; type: cell-based
Method in brief: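 HeLa-miR21-Luc stable line (miR-21 site in the firefly luciferase 3′-UTR), 1000 cells per well. Compound or DMSO (0.1% final) added after overnight attachment, in triplicate, for 48 h. Bright-Glo luminescence was normalized to XTT viability (450 nm) and expressed as fold change relative to DMSO. At least three independent experiments.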

A498 [2] = assay: Induction of apoptosis in human A498 cells assessed as increase in caspase-3/7 activity at 1 uM after 24 hrs by Caspase-Glo 3/7 assay relative to control; type: functional
microRNA 21 [3] = assay: Inhibition of miR-21 RNA (unknown origin) transfected in human HeLa cells at 0.1 to 1000 nM after 48 hrs by Bright-Glo luciferase reporter gene assay; type: cell-based
A498 [4] = assay: Inhibition of colony formation of human A498 cells after 2 weeks by crystal violet staining-based microscopic analysis; type: functional, cell-based; details: A498, 336 h
Method in brief: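 A498 cells, 10,000 per well, seeded in 0.45% low-melt agarose in DMEM over a 0.7% agarose base layer, containing increasing compound concentrations or DMSO (0.1% final), in triplicate. For combinations, the inhibitor was held at 10 μM. After 2 weeks, colonies were stained with 0.1% crystal violet and imaged by z-stack microscopy. Colony counts were normalized to DMSO; IC50 from sigmoidal fit.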

[5] = Stabilization of pre-miR-21 RNA (unknown origin) assessed as increase in melting temperature at 10 uM by UV-spectrophotometric analysis
Method in brief: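 Melting-curve analysis of precursor miR-21 RNA run with test compound, with DMSO as the reference condition and tobramycin (10 μM) as a positive control for RNA binding and stabilisation. Read-out is the shift in melting temperature of pre-miR-21 relative to the DMSO sample.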

SMILES | fold change (FC) (microRNA 21 [1]) | also measured
COc1cccc(-n2nnc(-c3nnc(-c4cccs4)o3)c2N)c1 | 2.68 | –
CCOc1ccc(-c2noc(-c3nnn(-c4cccc(/C(C)=N/O)c4)c3N)n2)cc1 | 3.14 | –
C/C(=N\O)c1cccc(-n2nnc(-c3nc(-c4ccc(O)cc4)no3)c2N)c1 | 1.98 | –
Nc1c(-c2nc(-c3cccs3)no2)nnn1-c1cccc(CO)c1 | 1.67 | –
Nc1c(-c2nc(-c3cccs3)no2)nnn1-c1cccc(OC(F)(F)F)c1 | 1.4 | –
c1ccc(-n2cc(-c3nc(-c4cccs4)no3)nn2)cc1 | 1.41 | –
C#CCOc1ccc(-n2nnc(-c3nc(-c4cccs4)no3)c2N)cc1 | 1.47 | –
Cc1cccc(-n2nnc(-c3nc(-c4cccs4)no3)c2N)c1C | 1.89 | –
CN(C)c1cccc(-n2nnc(-c3nc(-c4cccs4)no3)c2N)c1 | 2.56 | –
COc1cc(OC)cc(-n2nnc(-c3nc(-c4cccs4)no3)c2N)c1 | 2.3 | –
COc1cccc(-n2nnc(-c3nc(-c4ccccc4)no3)c2N)c1 | 2.19 | –
Nc1c(-c2nc(-c3cccs3)no2)nnn1-c1cccc(-c2ccccc2)c1 | 1.06 | –
CC(C)c1cccc(-n2nnc(-c3nnc(-c4cccs4)o3)c2N)c1 | 1.72 | –
Nc1c(-c2nc(-c3cccs3)no2)nnn1-c1ccccc1CO | 2.23 | –
Nc1c(-c2nc(-c3cccs3)no2)nnn1-c1cccc(O)c1 | 2.19 | –
Nc1c(-c2nnc(-c3cccs3)o2)nnn1-c1cccc(F)c1 | 1.6 | –
Nc1c(-c2nc(-c3cccs3)no2)nnn1-c1ccc2ccccc2c1 | 1.39 | –
CC(C)c1cccc(-n2nnc(-c3nc(-c4cccs4)no3)c2N)c1 | 1.82 | –
COc1cccc(-n2cc(-c3nc(-c4cccs4)no3)nn2)c1 | 2.2 | –

SMILES | fold change (FC) (microRNA 21 [1]) | also measured
Nc1c(-c2nc(-c3cccs3)no2)nnn1-c1cccc(C(F)(F)F)c1 | 1.08 | –
Nc1c(-c2nc(-c3cccs3)no2)nnn1-c1cccc(F)c1 | 1.93 | –
CC[C@@]1(O)C(=O)OCc2c1cc1n(c2=O)Cc2cc3c(CN(C)C)c(O)ccc3nc2-1 [TOPOTECAN] | – | fold change (FC) (A498 [2]): 3; inhibition (microRNA 21 [3]): inactive; IC50 (A498 [4]): 2 µM
Nc1c(-c2nc(-c3cccs3)no2)nnn1-c1cccc(C(=O)c2ccccc2)c1 | 1.82 | –
NC[C@H]1O[C@H](O[C@H]2[C@H](O)[C@@H](O[C@H]3O[C@H](CO)[C@@H](O)[C@H](N)[C@H]3O)[C@H](N)C[C@@H]2N)[C@H](N)C[C@@H]1O | – | ΔTm [5]: 19 °C
COc1cccc(-n2nnc(-c3nc(-c4ccccn4)no3)c2N)c1 | 2.23 | –
Fc1cccc(-n2cc(-c3nc(-c4cccs4)no3)nn2)c1 | 1.7 | –
CC(=O)c1cccc(-n2nnc(-c3nc(-c4cccs4)no3)c2N)c1 | 2.46 | –
C/C(=N\O)c1cccc(-n2nnc(-c3nc(-c4ccc(OC(C)C)cc4)no3)c2N)c1 | 1.19 | –
COc1ccc(-c2noc(-c3nnn(-c4cccc(/C(C)=N/O)c4)c3N)n2)cc1 | 1.51 | –
Nc1c(-c2nc(-c3cccs3)no2)nnn1-c1ccccc1 | 1.01 | –
COc1cccc(-n2nnc(-c3nc(-c4cccs4)no3)c2N)c1 | 2.84 | –
CCc1cccc(-n2nnc(-c3nc(-c4cccs4)no3)c2N)c1 | 1.63 | –
C#CCOc1cccc(-n2nnc(-c3nc(-c4cccs4)no3)c2N)c1 | 1.61 | –
C=CCOc1ccc(-c2noc(-c3nnn(-c4cccc(/C(C)=N/O)c4)c3N)n2)cc1 | 2.96 | –
COc1cccc(-n2nnc(-c3nc(-c4ccco4)no3)c2N)c1 | 2.19 | –
C/C(=N\O)c1cccc(-n2nnc(-c3nc(-c4cccs4)no3)c2N)c1 | 4.54 | –
Nc1c(-c2nc(-c3cccs3)no2)nnn1-c1ccc(CO)cc1 | 2.14 | –
COc1ccccc1-n1nnc(-c2nc(-c3cccs3)no2)c1N | 2.02 | –
